The nature of data set [1]: folding enthalpy; higher = less favourable; fluorescence melt of hairpins on a sequencing array, two-state fit. The following applies: sodium 0.088 M. The essentials:
(§1)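 On a sequenced MiSeq flow cell, library hairpins with annealed Cy3 and quencher oligos were imaged for Cy3 fluorescence in 2.5 °C steps up to 60 °C, in 50 mM Na-HEPES pH 8.0, 25 mM NaCl. Normalisation used pre-quench Cy3 and control constructs. Bootstrapped two-state fits gave melting temperature and folding enthalpy, combined by inverse variance across four replicates and with fitted temperatures raised by 9.35 °C to match UV melts.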

A short description of data set [2]: melting temperature; fluorescence melt of hairpins on a sequencing array, two-state fit, raised by 9.35 °C to match UV melts. The conditions noted are these: sodium 0.088 M. The essentials: as §1

For GAGCAAGGAAACTCGCTC ((((.((....)).)))), the folding enthalpy in data set [1] was -30.8 kcal/mol. Moreover, the Tm in data set [2] is 40.6 °C.
For the sequence GAGCACCCGAAAGGGCTC (((..(((....)))))), in data set [1], the folding enthalpy is -26.7 kcal/mol. In data set [2], the Tm amounted to 48.6 °C.
For the sequence GAGCACCGAAAGGTTCTC (((.(((....))).))), the folding enthalpy in data set [1] was -27.6 kcal/mol. Moreover, the Tm in data set [2] was 45.8 °C.
For the sequence GAGCACGAAAGTGCACTC ((((((....)))..))), the folding enthalpy in data set [1] is -11.9 kcal/mol. In data set [2], the Tm came to 58 °C.
On to GAGCACGAAAGTGCCTC ((((((....))).))), for which, in data set [1], the folding enthalpy was -10.4 kcal/mol. Moreover, the Tm in data set [2] was found to be 51.2 °C.
In the case of GAGCACGAAAGTGCGCTC ((((((....)))..))), the folding enthalpy in data set [1] was -12.5 kcal/mol. Besides, the Tm in data set [2] came out at 67.2 °C.
For GAGCACGAAAGTGGCCTC ((((((....)))..))) the same measures were -14 kcal/mol and 42 °C.
For GAGCACGAAAGTGGGCTC ((((((....)))..))) the same measures were -23.5 kcal/mol and 54.7 °C.
On to GAGCACGAAAGTGTCTC ((((((....))).))), for which the folding enthalpy in data set [1] was -23.3 kcal/mol. Further, in data set [2], the Tm is 53.2 °C.
For GAGCACGAAAGTGTTCTC ((((((....)))..))) the same measures were -25.5 kcal/mol and 52.1 °C.
As to GAGCACGCGAAAGCGCTC (((..(((....)))))), in data set [1], the folding enthalpy is -12.8 kcal/mol. For the same sequence, in data set [2], the Tm was found to be 47.6 °C.
With GAGCACGGAAACGTGTTC ((.((((....)))).)), the folding enthalpy in data set [1] is -26.2 kcal/mol. In data set [2], the Tm was determined as 51.6 °C.
Turning to GAGCAGCGAAAGCTACTC (((.(((....))).))), the folding enthalpy in data set [1] was -22.3 kcal/mol. In data set [2], the Tm was determined as 49.6 °C.
As to GAGCAGCGAAAGCTTCTC (((.(((....))).))), the folding enthalpy in data set [1] was -24.7 kcal/mol. Moreover, in data set [2], the Tm amounted to 43.2 °C.
Consider GAGCAGGAAACTGCTC ((((((....)))))), for which the folding enthalpy in data set [1] was -37.8 kcal/mol. Also, the Tm in data set [2] was found to be 62.3 °C.
Take GAGCAGGGAAACCTGTTC ((.((((....)))).)): in data set [1], the folding enthalpy is -24.1 kcal/mol. The Tm in data set [2] was determined as 46 °C.
For GAGCATCCGAAAGGACTC (((..(((....)))))) the same measures were -10.8 kcal/mol and 27.5 °C.
GAGCATGGAAACATGTTC ((.((((....)))).)): the folding enthalpy in data set [1] was -25.6 kcal/mol. Besides, the Tm in data set [2] amounted to 42.8 °C.
GAGCCAGGAAACCAGCTC ((((..(....)..)))): the folding enthalpy in data set [1] is -24.6 kcal/mol. Also, the Tm in data set [2] stood at 34.9 °C.
Consider GAGCCAGGAAACCGGCTC (((((.(....).))))), for which, in data set [1], the folding enthalpy is -37.5 kcal/mol. For the same sequence, the Tm in data set [2] came out at 56.6 °C.
For GAGCCCGAAAGGGACCTC ((((((....)))..))) the same measures were -15.6 kcal/mol and 45 °C.
Consider GAGCCCGAAAGGGAGCTC ((((((....)))..))), for which the folding enthalpy in data set [1] is -20 kcal/mol. Moreover, in data set [2], the Tm is 55.6 °C.
Take GAGCCCGGAAACGGACCC (.(.(((....))).).): the folding enthalpy in data set [1] is -11.2 kcal/mol. The Tm in data set [2] was 25.7 °C.
Consider GAGCCCGGAAACGGGCCC (.(((((....))))).), for which the folding enthalpy in data set [1] is -7.26 kcal/mol. For the same sequence, the Tm in data set [2] is 49.7 °C.
Take GAGCCGGGAAACCGACCC (.(.(((....))).).): the folding enthalpy in data set [1] was -13.9 kcal/mol. Further, in data set [2], the Tm is 30.1 °C.
In the case of GAGCCGGGAAACCGGTTC ((.((((....)))).)), in data set [1], the folding enthalpy was -34.5 kcal/mol. Besides, the Tm in data set [2] is 55 °C.
On to GAGCCTGGAAACAGGTTC ((.((((....)))).)), for which, in data set [1], the folding enthalpy was -27.2 kcal/mol. Also, the Tm in data set [2] came to 49.5 °C.
GAGCGAACGAAAGTTCTC (((..(((....)))))): in data set [1], the folding enthalpy was -9.38 kcal/mol. Further, in data set [2], the Tm came out at 27.4 °C.
In the case of GAGCGAGAAATCGCTC ((((((....)))))), the folding enthalpy in data set [1] is -30.4 kcal/mol. For the same sequence, the Tm in data set [2] was 67.4 °C.
In the case of GAGCGAGCGAAAGCTCTC (((..(((....)))))), the folding enthalpy in data set [1] was -8.27 kcal/mol. Besides, the Tm in data set [2] was 35.5 °C.
For GAGCGCGAAAGCGAACTC ((((((....)))..))) the same measures were -15.2 kcal/mol and 49 °C.
In the case of GAGCGCGAAAGCGCACTC ((((((....)))..))), the folding enthalpy in data set [1] was -10 kcal/mol. The Tm in data set [2] came out at 60.4 °C.
Regarding GAGCGCGAAAGCGCCTC ((((((....))).))), in data set [1], the folding enthalpy was -7.59 kcal/mol. The Tm in data set [2] was found to be 58.1 °C.
On to GAGCGCGGAAACGCGTTC ((.((((....)))).)), for which the folding enthalpy in data set [1] is -16.9 kcal/mol. Moreover, in data set [2], the Tm came out at 57.4 °C.
With GAGCGGCGAAAGCCCCTC (((.(((....))).))), the folding enthalpy in data set [1] was -14.1 kcal/mol. Besides, the Tm in data set [2] is 46.7 °C.
For GAGCGGCGAAAGCCCTC (((.(((....)))))) the same measures were -16.1 kcal/mol and 53 °C.
With GAGCTACCGAAAGGTCTC (((..(((....)))))), the folding enthalpy in data set [1] was -13.5 kcal/mol. In data set [2], the Tm came out at 27.6 °C.
For GAGCTAGGAAACTAACTC (((.(((....))).))) the same measures were -19.9 kcal/mol and 30.4 °C.
For GAGCTAGGAAACTAGCCC (.(((((....))))).) the same measures were -12.9 kcal/mol and 40.4 °C.
For GAGCTAGGAAACTAGTTC ((.((((....)))).)) the same measures were -26.8 kcal/mol and 37.2 °C.
Take GAGCTCCGAAAGGATCTC (((.(((....))).))): the folding enthalpy in data set [1] is -25 kcal/mol. In addition, the Tm in data set [2] stood at 46.4 °C.
For the sequence GAGCTGCGAAAGCACTC (((.(((....)))))), the folding enthalpy in data set [1] was -20.4 kcal/mol. In data set [2], the Tm amounted to 46.2 °C.
Consider GAGCTGGGAAACCGGCTC ((((.((....)).)))), for which the folding enthalpy in data set [1] was -38.5 kcal/mol. Further, the Tm in data set [2] stood at 59.2 °C.
Turning to GAGGAACGAAAGTTACTC (((.(((....))).))), the folding enthalpy in data set [1] was -39.3 kcal/mol. Moreover, the Tm in data set [2] came out at 54.5 °C.
For GAGGAACGAAAGTTGCTC (((.(((....))).))) the same measures were -47.7 kcal/mol and 53.9 °C.
As to GAGGAAGAAATTCCTC ((((((....)))))), the folding enthalpy in data set [1] was -25 kcal/mol. In addition, in data set [2], the Tm worked out at 47.7 °C.
Turning to GAGGAAGGAAACCTCCTC (((((.(....).))))), in data set [1], the folding enthalpy is -25.9 kcal/mol. Further, the Tm in data set [2] was 36.6 °C.
For GAGGACGAAAGTCCCCTC ((((((....)))..))) the same measures were -10.3 kcal/mol and 42.7 °C.
For GAGGACGAAAGTCCCTC ((((((....))).))), the folding enthalpy in data set [1] is -11.3 kcal/mol. Also, the Tm in data set [2] stood at 51.2 °C.
With GAGGACGAAAGTCGACTC ((((((....)))..))), the folding enthalpy in data set [1] was -14.9 kcal/mol. The Tm in data set [2] is 40.6 °C.
GAGGACGAAAGTCGCTC ((((((....))).))): the folding enthalpy in data set [1] is -17.8 kcal/mol. In addition, the Tm in data set [2] came to 46 °C.
Take GAGGACGAAAGTCTACTC ((((((....)))..))): the folding enthalpy in data set [1] is -12 kcal/mol. The Tm in data set [2] worked out at 36.8 °C.
As for GAGGACGAAAGTCTCCTC ((((((....)))..))), the folding enthalpy in data set [1] was -14.9 kcal/mol. The Tm in data set [2] was 36.3 °C.
Take GAGGAGACGAAAGTCCTC (((..(((....)))))): the folding enthalpy in data set [1] is -15.5 kcal/mol. Also, in data set [2], the Tm stood at 40.8 °C.
GAGGAGCGAAAGCTACTC (((.(((....))).))): the folding enthalpy in data set [1] is -31.4 kcal/mol. Also, the Tm in data set [2] turned out to be 64.8 °C.
Take GAGGAGGCGAAAGCCCTC (((..(((....)))))): the folding enthalpy in data set [1] was -14.1 kcal/mol. Also, in data set [2], the Tm came out at 44.1 °C.
As for GAGGATGGAAACATCCCC (.(((((....))))).), the folding enthalpy in data set [1] was -11.5 kcal/mol. In addition, the Tm in data set [2] was 42.8 °C.
Regarding GAGGCACGAAAGTGTCTC (((.(((....))).))), the folding enthalpy in data set [1] is -29 kcal/mol. For the same sequence, in data set [2], the Tm turned out to be 64.5 °C.
As for GAGGCCGAAAGGCCACTC ((((((....)))..))), the folding enthalpy in data set [1] is -10.2 kcal/mol. Also, the Tm in data set [2] was determined as 60.4 °C.
Consider GAGGCCGAAAGGCGACTC ((((((....)))..))), for which the folding enthalpy in data set [1] was -12.7 kcal/mol. Further, the Tm in data set [2] was 44.7 °C.
GAGGGACGAAAGTCACTC (((.(((....))).))): in data set [1], the folding enthalpy was -31.2 kcal/mol. Also, the Tm in data set [2] amounted to 65.6 °C.
For the sequence GAGGGAGGAAACCCCCTC (((((.(....).))))), in data set [1], the folding enthalpy was -28.5 kcal/mol. Also, in data set [2], the Tm is 46.3 °C.
As for GAGGGCGAAAGCCAACTC ((((((....)))..))), in data set [1], the folding enthalpy is -13 kcal/mol. For the same sequence, the Tm in data set [2] came out at 41.7 °C.
Consider GAGGGCGAAAGCCGACTC ((((((....)))..))), for which the folding enthalpy in data set [1] was -13 kcal/mol. Further, in data set [2], the Tm worked out at 44.6 °C.
Regarding GAGGGCGAAAGCCGCTC ((((((....))).))), the folding enthalpy in data set [1] was -13 kcal/mol. Further, the Tm in data set [2] was found to be 54.5 °C.
For GAGGGGCGAAAGCCTCTC (((.(((....))).))) the same measures were -23.3 kcal/mol and 58 °C.
On to GAGGGGGCGAAAGCCCTC (((..(((....)))))), for which, in data set [1], the folding enthalpy was -7.85 kcal/mol. Further, the Tm in data set [2] was 40.6 °C.
Regarding GAGGGTGCGAAAGCACTC (((..(((....)))))), in data set [1], the folding enthalpy was -8.61 kcal/mol. Further, in data set [2], the Tm was found to be 41.1 °C.
In the case of GAGGTAGCGAAAGCTCTC (((..(((....)))))), the folding enthalpy in data set [1] was -13.6 kcal/mol. The Tm in data set [2] was found to be 38 °C.
Consider GAGGTAGGAAACTACTTC ((.((((....)))).)), for which the folding enthalpy in data set [1] is -30.1 kcal/mol. In data set [2], the Tm was determined as 32.5 °C.
As to GAGGTCACGAAAGTGCTC (((..(((....)))))), the folding enthalpy in data set [1] is -13.4 kcal/mol. Further, the Tm in data set [2] was 30.7 °C.
For GAGGTCGGAAACGGCCTC ((((.((....)).)))), in data set [1], the folding enthalpy was -41.8 kcal/mol. In addition, the Tm in data set [2] was determined as 62.3 °C.
For the sequence GAGGTGCGAAAGCATCTC (((.(((....))).))), the folding enthalpy in data set [1] was -34 kcal/mol. Moreover, the Tm in data set [2] was 59.3 °C.

The values are drawn from the array DNA melting data of Ke et al. (doi:10.1101/2024.01.08.574731).
